This passage reports Activity and Ki results from ChEMBL document CHEMBL4673287, “Synthesis and biological evaluation of novel antipsychotic trans-4-(2-(1,2,4,5-tetrahydro-3H-benzo[d]azepin-3-yl)ethyl)cyclohexan-1-amine derivatives targeting dopamine/serotonin receptor subtypes” (Bioorg Med Chem Lett, 2021).

The test system of one experiment is Rattus norvegicus. Nature of the experiment: Antipsychotic activity in orally dosed Sprague-Dawley rat assessed as inhibition of PCP-induced hyperactivity administered 20 mins before PCP stimulation and measured after 1 hr. It counts as functional, organism-based. As to conditions: dose 1-10 mg/kg, time 80.0 min. The method, boiled down:
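Male Sprague-Dawley rats dosed orally 20 min before PCP (5 mg/kg) injection. Locomotor activity recorded for 1 h after PCP, read as total travel distance. Mean ± standard error of the mean, n = 8-10 per group.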

Experiment [1] concerns the target T1, Adrenergic receptor alpha-1 (Rattus norvegicus, UniProt P15823+P23944+P43140).
T1 sequence (P15823 whole entry): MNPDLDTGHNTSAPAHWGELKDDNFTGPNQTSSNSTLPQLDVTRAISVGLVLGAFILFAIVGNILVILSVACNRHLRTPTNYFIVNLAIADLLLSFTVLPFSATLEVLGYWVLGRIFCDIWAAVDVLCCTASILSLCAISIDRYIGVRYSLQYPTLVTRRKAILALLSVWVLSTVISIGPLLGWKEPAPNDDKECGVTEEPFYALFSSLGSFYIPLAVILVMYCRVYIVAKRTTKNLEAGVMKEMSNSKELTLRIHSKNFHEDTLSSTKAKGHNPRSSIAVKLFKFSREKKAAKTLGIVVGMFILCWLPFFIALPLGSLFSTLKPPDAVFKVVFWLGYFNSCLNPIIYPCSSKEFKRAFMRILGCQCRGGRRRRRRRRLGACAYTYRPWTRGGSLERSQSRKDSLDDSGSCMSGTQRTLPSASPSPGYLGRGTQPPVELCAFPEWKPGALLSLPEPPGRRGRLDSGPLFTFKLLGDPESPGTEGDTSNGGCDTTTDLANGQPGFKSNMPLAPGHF
T1 sequence (P23944 whole entry): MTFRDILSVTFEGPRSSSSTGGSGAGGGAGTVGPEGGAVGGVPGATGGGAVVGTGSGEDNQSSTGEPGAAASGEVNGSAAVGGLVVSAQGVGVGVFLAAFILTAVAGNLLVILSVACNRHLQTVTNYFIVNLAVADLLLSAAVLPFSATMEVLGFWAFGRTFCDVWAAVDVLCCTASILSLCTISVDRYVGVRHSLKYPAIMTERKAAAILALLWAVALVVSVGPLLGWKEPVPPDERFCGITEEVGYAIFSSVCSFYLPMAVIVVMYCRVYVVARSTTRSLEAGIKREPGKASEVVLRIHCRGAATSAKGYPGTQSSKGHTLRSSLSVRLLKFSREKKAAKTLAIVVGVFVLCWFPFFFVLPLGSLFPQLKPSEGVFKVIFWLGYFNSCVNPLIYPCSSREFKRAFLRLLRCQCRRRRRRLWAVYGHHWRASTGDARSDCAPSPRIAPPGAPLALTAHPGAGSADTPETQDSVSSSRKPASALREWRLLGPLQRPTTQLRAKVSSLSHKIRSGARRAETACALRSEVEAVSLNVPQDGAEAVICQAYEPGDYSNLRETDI
T1 sequence (P43140 whole entry): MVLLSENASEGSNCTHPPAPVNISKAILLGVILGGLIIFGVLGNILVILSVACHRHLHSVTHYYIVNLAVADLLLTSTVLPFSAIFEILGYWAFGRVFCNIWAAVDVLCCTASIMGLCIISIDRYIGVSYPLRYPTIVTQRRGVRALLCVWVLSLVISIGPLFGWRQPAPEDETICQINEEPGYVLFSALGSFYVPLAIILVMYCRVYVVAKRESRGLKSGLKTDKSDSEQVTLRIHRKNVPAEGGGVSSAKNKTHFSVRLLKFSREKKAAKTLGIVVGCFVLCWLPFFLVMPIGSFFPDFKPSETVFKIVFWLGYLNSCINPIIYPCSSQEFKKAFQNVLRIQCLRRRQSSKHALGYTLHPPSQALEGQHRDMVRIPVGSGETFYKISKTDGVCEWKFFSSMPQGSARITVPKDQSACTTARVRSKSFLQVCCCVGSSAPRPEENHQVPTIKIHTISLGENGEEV
Nature of the experiment: Displacement of [3H]-prazosin from adrenergic alpha1 in rat cerebral cortex. It counts as tissue-based. The method, boiled down:
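Eight-concentration displacement curves, two independent experiments in duplicate, value is the mean Ki.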

Experiment [2] concerns the target T2, Adrenergic receptor alpha-1 (Homo sapiens, UniProt P35348+P25100+P35368).
T2 sequence (P35348 whole entry): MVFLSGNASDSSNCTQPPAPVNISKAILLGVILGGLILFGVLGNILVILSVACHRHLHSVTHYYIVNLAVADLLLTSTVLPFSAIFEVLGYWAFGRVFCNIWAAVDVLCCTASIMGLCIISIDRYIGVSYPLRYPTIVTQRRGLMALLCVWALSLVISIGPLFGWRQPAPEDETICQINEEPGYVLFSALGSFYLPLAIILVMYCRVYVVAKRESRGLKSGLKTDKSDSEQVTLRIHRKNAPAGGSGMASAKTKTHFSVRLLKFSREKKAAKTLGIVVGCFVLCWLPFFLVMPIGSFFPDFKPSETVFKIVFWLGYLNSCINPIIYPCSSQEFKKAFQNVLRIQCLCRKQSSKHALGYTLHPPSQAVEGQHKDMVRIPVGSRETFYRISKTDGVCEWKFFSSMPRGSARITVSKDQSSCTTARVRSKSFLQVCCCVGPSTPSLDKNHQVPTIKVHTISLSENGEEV
T2 sequence (P25100 whole entry): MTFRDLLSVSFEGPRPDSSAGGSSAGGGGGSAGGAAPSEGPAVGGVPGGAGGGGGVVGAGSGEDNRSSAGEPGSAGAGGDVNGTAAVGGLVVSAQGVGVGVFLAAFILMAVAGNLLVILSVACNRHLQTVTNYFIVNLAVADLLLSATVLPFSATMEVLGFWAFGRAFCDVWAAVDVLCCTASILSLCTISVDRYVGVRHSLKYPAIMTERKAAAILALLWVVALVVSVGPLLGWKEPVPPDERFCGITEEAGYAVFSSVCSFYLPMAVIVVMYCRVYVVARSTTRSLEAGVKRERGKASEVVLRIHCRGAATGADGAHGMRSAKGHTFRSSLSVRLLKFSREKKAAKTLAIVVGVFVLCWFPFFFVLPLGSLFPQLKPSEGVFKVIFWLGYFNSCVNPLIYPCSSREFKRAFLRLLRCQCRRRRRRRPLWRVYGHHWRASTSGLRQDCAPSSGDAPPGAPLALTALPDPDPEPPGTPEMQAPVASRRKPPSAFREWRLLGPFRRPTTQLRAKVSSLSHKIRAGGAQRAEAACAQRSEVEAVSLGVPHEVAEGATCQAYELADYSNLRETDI
T2 sequence (P35368 whole entry): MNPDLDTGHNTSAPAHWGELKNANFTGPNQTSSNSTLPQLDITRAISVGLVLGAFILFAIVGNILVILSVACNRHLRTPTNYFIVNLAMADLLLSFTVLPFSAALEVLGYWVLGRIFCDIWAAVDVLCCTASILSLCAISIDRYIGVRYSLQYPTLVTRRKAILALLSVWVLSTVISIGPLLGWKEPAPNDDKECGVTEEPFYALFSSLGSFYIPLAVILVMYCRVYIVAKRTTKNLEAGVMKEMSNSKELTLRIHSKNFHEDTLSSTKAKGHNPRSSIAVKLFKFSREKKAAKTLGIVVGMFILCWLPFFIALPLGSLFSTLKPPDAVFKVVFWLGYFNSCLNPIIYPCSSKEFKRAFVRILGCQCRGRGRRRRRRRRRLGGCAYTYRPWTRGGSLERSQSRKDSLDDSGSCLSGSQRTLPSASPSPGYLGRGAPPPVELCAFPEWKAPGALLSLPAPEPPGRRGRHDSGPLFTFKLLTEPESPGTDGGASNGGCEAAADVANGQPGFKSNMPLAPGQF
The experiment can be described thus: Binding affinity to adrenergic alpha1 receptor (unknown origin). It counts as protein assay.

A word on the Ki: it is the equilibrium dissociation constant of an inhibitor or competing ligand from its target. For `CN(C)C(=O)N[C@H]1CC[C@H](CCN2CCN(c3cccc(Cl)c3Cl)CC2)CC1` [CARIPRAZINE], the Activity result in the experiment with Rattus norvegicus was “Dose-dependent effect”. In experiment [1], this molecule yielded a Ki of 155 nM.
In experiment [2], `CN1CC2c3ccccc3Oc3ccc(Cl)cc3C2C1` (stereo not drawn) [ASENAPINE] showed a Ki of 1.2 nM.
